Measurements from different studies.
Each line is one published result; the experiments were not run side by side.
Medium: Caco-2

SMILES | tested at | time | pH | efflux ratio
CO[C@@H](C[C@H]1C(C)=CC[C@@H]2[C@]3(C)C[C@H](O[C@@H]4O[C@@H](C)[C@H](OC(=O)c5cccc(O)c5)[C@@H](O[C@@H]5O[C@H](CO)[C@@H](O)[C@H](O)[C@H]5NC(C)=O)[C@H]4O)[C@@H](O)C(C)(C)[C@H]3CC[C@]21C)[C@H](N)C(=O)O.O=C(O)C(F)(F)F | 5 µM | 1 h | – | 4.6
C[C@H]1O[C@@H](O[C@H]2[C@@H](O)C[C@H](O[C@H]3[C@@H](O)C[C@H](O[C@H]4CC[C@@]5(C)[C@H](CC[C@@H]6[C@@H]5C[C@@H](O)[C@]5(C)[C@@H](C7=CC(=O)OC7)CC[C@]65O)C4)O[C@@H]3C)O[C@@H]2C)C[C@H](O)[C@@H]1O | 10 µM | 2 h | pH 7.4 | 87.9
C[C@H]1O[C@@H](O[C@H]2[C@@H](O)C[C@H](O[C@H]3[C@@H](O)C[C@H](O[C@H]4CC[C@@]5(C)[C@H](CC[C@@H]6[C@@H]5C[C@@H](O)[C@]5(C)[C@@H](C7=CC(=O)OC7)CC[C@]65O)C4)O[C@@H]3C)O[C@@H]2C)C[C@H](O)[C@@H]1O | – | – | – | 643
Nc1nc2c(ncn2COCCO)c(=O)[nH]1 | 10 µM | 2 h | pH 7.4 | 9.42
CC(C)NCC(O)COc1cccc2ccccc12 (stereo not drawn) | 10 µM | 2 h | pH 7.4 | 0.47
Cn1c(=O)c2c(nc(S)n2C)n(C)c1=O | 10 µM | 2 h | – | 3.3
CC(C)NCC(O)COc1cccc2ccccc12 (stereo not drawn) | 5 µM | 1 h | – | 0.8
CNC(=C[N+](=O)[O-])NCCSCc1ccc(CN(C)C)o1 | – | – | – | 5
CCOC(=O)[C@@]12C[C@@H]1[C@@H](n1ccc3c(NC)nc(C#Cc4ccc(Cl)s4)nc31)[C@H](O)[C@@H]2O | 10 µM | 2 h | pH 7.4 | 15.6
